Experimental data reported in ChEMBL document CHEMBL1143879, “Identification of novel series of human CCR1 antagonists” (Bioorg Med Chem Lett, 2008).

Tests used:
[1] = target: T1, C-C chemokine receptor type 1 (Homo sapiens, UniProt P32246); test: Displacement of [125I]MIP1-alpha from human CCR1 receptor expressed in THP1 cells; format: cell-based, THP-1
T1 sequence (P32246 whole entry): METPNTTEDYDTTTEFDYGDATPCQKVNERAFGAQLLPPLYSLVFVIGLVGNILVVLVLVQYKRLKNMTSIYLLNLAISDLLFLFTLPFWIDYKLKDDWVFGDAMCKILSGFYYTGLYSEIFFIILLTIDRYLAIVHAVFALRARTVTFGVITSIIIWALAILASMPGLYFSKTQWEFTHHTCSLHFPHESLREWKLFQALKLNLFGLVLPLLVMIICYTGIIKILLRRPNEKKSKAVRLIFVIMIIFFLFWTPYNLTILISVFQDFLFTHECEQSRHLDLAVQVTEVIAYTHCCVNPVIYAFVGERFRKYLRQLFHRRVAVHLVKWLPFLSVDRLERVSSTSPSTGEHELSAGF
In short: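 THP-1 cells expressing CCR1, washed in PBS, at 5 × 10⁶/ml with compound or vehicle and 50 pM human [¹²⁵I]MIP-1α. Binding buffer: 50 mM Hepes pH 7.4, 5 mM MgCl₂, 1 mM CaCl₂, 0.5% BSA. Incubated 90 min at room temperature, then filtered on PEI-coated glass fibre and washed with buffer plus 0.5 M NaCl. Bound counts by scintillation. IC50, mean of triplicates in one experiment.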

[2] = target: T1, C-C chemokine receptor type 1; test: Antagonist activity at human CCR1 receptor expressed in THP1 cells assessed as human MIP-1-alpha-stimulated intracellular calcium level by FLIPR assay; format: functional, cell-based, THP-1
In short: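 THP-1 cells in RPMI-1640 at 2 × 10⁶/ml, mixed 1:1 with calcium dye buffer, loaded 30 min at 37 °C with 2.5 mM probenecid. Cells spun down, resuspended in RPMI-1640 with 0.1% BSA and plated at 1.5 × 10⁵/well with or without compound. Stimulated with 5 nM human MIP-1α; intracellular Ca²⁺ change read by FLIPR. IC50, mean of at least two independent experiments.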

SMILES | IC50 [1] [nM] | IC50 [2] [nM]
O=S(=O)(c1c(F)cc(F)cc1Br)N1CCC(N2CCC(O)(c3ccc(Cl)cc3)CC2)CC1 | 1120 | 330
O=S(=O)(c1ccccc1Cl)N1CCC(N2CCC(O)(c3ccc(Cl)c(Cl)c3)CC2)CC1 | 890 | 180
O=S(=O)(NCCCN1CCC(O)(c2ccc(Cl)cc2)CC1)c1ccc(C(F)(F)F)cc1 | 9400 | 2200
O=S(=O)(NCCCN1CCC(O)(c2ccc(Cl)cc2)CC1)c1ccc(Cl)cc1Cl | 410 | 360
O=S(=O)(NCCCN1CCC(O)(c2ccc(Cl)cc2)CC1)c1cccc(Cl)c1Cl | 510 | 350
O=S(=O)(c1ccccc1Br)N1CCC[C@@H](N2CCC(O)(c3ccc(Cl)cc3)CC2)C1 | 1400 | 1400
O=S(=O)(c1cccs1)N1CCC(N2CCC(O)(c3ccc(Cl)cc3)CC2)CC1 | 970 | 1020
Cc1cccc(Cl)c1S(=O)(=O)N1CCC[C@@H](N2CCC(O)(c3ccc(Cl)cc3)CC2)C1 | 390 | 270
O=S(=O)(NCCCN1CCC(O)(c2ccc(Cl)cc2)CC1)c1ccc(-c2ccccc2)cc1 | > 30000 | > 30000
O=S(=O)(NCCCN1CCC(O)(c2ccc(Cl)cc2)CC1)c1ccccc1C(F)(F)F | 250 | 50
O=S(=O)(c1ccccc1Cl)N1CCC(N2CCC(O)(c3cc(F)c(F)c(F)c3)CC2)CC1 | 1330 | 2550
O=S(=O)(c1ccccc1Br)N1CCC[C@H](N2CCC(O)(c3ccc(Cl)cc3)CC2)C1 | 460 | 1300
Cc1cccc(Cl)c1S(=O)(=O)N1CCC(C)(N2CCC(O)(c3ccc(Cl)cc3)CC2)CC1 | 3570 | 2260
O=S(=O)(NCCCN1CCC(O)(c2ccc(Cl)cc2)CC1)c1ccc(Cl)c(Cl)c1 | 1850 | 2460
O=S(=O)(NCCCN1CCC(O)(c2ccc(Cl)cc2)CC1)c1ccccc1-c1ccsc1 | 350 | 110
O=S(=O)(NCCCN1CCC(O)(c2ccc(Cl)cc2)CC1)c1ccc2ccccc2c1 | 1150 | 520
O=S(=O)(NCCCN1CCC(O)(c2ccc(Cl)cc2)CC1)c1ccc(F)cc1Cl | 360 | 100
O=S(=O)(c1ccccc1Cl)N1CCC(N2CCC(O)(c3ccc(Oc4ccccc4)cc3)CC2)CC1 | > 10000 | > 10000
CC1CC(N2CCC(O)(c3ccc(Cl)cc3)CC2)CCN1S(=O)(=O)c1ccccc1Cl (configuration not stated) | 320 | 280

SMILES | IC50 [1] [nM] | IC50 [2] [nM]
CC1(N2CCC(O)(c3ccc(Cl)cc3)CC2)CCN(S(=O)(=O)c2ccccc2Cl)CC1 | 5150 | 2260
O=S(=O)(NCCCN1CCC(O)(c2ccc(Cl)cc2)CC1)c1cccs1 | 160 | 70
O=S(=O)(NCCCN1CCC(O)(c2ccc(Cl)cc2)CC1)c1ccccc1Cl | 110 | 40
CC1CC(N2CCC(O)(c3ccc(Cl)cc3)CC2)CCN1S(=O)(=O)c1ccccc1Br (configuration not stated) | 220 | 120
O=S(=O)(NCCCN1CCC(O)(c2ccc(Cl)cc2)CC1)c1cccc(Cl)c1 | 380 | 100
O=S(=O)(c1ccccc1Cl)N1CCC(N2CCC(O)(c3ccc(-c4ccccc4)cc3)CC2)CC1 | > 10000 | > 10000
COc1ccc(S(=O)(=O)NCCCN2CCC(O)(c3ccc(Cl)cc3)CC2)cc1 | 3880 | 830
O=C(NCCCN1CCC(O)(c2ccc(Cl)cc2)CC1)c1ccc2ccccc2c1 | 5830 | 1650
Cc1cccc(Cl)c1S(=O)(=O)NCCCN1CCC(O)(c2ccc(Cl)cc2)CC1 | 90 | 40
O=S(=O)(NCCCN1CCC(O)(c2ccc(Cl)cc2)CC1)c1cccc2ccccc12 | 680 | 180
O=S(=O)(NCCCN1CCC(O)(c2ccc(Cl)cc2)CC1)c1cc(Cl)cc(Cl)c1 | 780 | 1340
O=S(=O)(c1ccccc1Cl)N1CCC(N2CCC(O)(c3ccc(Cl)cc3)C2)CC1 (configuration not stated) | > 30000 | > 10000
O=S(=O)(c1ccccc1Cl)N1CCC[C@H](N2CCC(O)(c3ccc(Cl)cc3)CC2)C1 | 1900 | 2040
O=S(=O)(c1c(Cl)cccc1Cl)N1CCC(N2CCC(O)(c3ccc(Cl)cc3)CC2)CC1 | 420 | 420
COc1ccc(C2(O)CCN(C3CCN(S(=O)(=O)c4ccccc4Cl)CC3)CC2)cc1 | > 10000 | > 10000
O=S(=O)(NCCCN1CCC(O)(c2ccc(Cl)cc2)CC1)c1ccccc1F | 580 | 80
O=S(=O)(NCCCN1CCC(O)(c2ccc(Cl)cc2)CC1)c1ccc(F)cc1 | 910 | 210
O=S(=O)(NCCCN1CCC(O)(c2ccc(Cl)cc2)CC1)c1ccccc1OC(F)(F)F | 350 | 190
O=S(=O)(NCCCN1CCC(O)(c2ccc(Cl)cc2)CC1)c1ccccc1 | 300 | 90

SMILES | IC50 [1] [nM] | IC50 [2] [nM]
Cc1ccccc1S(=O)(=O)N1CCC(N2CCC(O)(c3ccc(Cl)cc3)CC2)CC1 | 500 | 180
CC1(N2CCC(O)(c3ccc(Cl)cc3)CC2)CCN(S(=O)(=O)c2cccs2)CC1 | > 10000 | 7330
O=S(=O)(NCCCN1CCC(O)(c2ccc(Cl)cc2)CC1)c1cc(Cl)ccc1Cl | 540 | 280
Cc1ccccc1S(=O)(=O)NCCCN1CCC(O)(c2ccc(Cl)cc2)CC1 | 150 | 30
N#CC1(c2ccc(Cl)cc2)CCN(CCCNS(=O)(=O)c2ccccc2Cl)CC1 | 600 | –
Cc1cccc(Cl)c1S(=O)(=O)N1CCC[C@H](N2CCC(O)(c3ccc(Cl)cc3)CC2)C1 | 430 | 480
O=S(=O)(c1ccccc1Cl)N1CCC[C@@H](N2CCC(O)(c3ccc(Cl)cc3)CC2)C1 | 1980 | 1290
O=S(=O)(NCCCN1CCC(O)(c2ccc(Cl)cc2)CC1)c1ccsc1 | 570 | 385
CC1(N2CCC(O)(c3ccc(Cl)cc3)CC2)CCN(S(=O)(=O)c2c(Cl)cccc2Cl)CC1 | 4200 | 4650
Cc1cccc(Cl)c1S(=O)(=O)N1CCC(N2CCC(O)(c3ccc(Cl)cc3)C2)CC1 (configuration not stated) | > 30000 | > 10000
O=S(=O)(NCCCN1CCC(O)(c2ccc(Cl)cc2)CC1)c1c(Cl)cccc1Cl | 80 | 30
O=S(=O)(c1ccc(Cl)c(Cl)c1Cl)N1CCC(N2CCC(O)(c3ccc(Cl)cc3)CC2)CC1 | 3600 | 670
O=S(=O)(c1ccccc1Cl)N1CCC(N2CCC(O)(c3ccc(F)c(Cl)c3)CC2)CC1 | 510 | 590
Cc1ccc(S(=O)(=O)NCCCN2CCC(O)(c3ccc(Cl)cc3)CC2)cc1 | 430 | 120
Cc1cccc(Cl)c1S(=O)(=O)N1CCC(N2CCC(O)(c3ccc(Cl)cc3)CC2)CC1 | 370 | 430
O=S(=O)(NCCCN1CCC(O)(c2ccc(Cl)cc2)CC1)c1ccccc1Br | 140 | 170
O=S(=O)(c1ccccc1Cl)N1CCC(N2CCC(O)(c3ccc(F)cc3)CC2)CC1 | 1170 | 1250
O=S(=O)(NCCCN1CCC(O)(c2ccc(Cl)cc2)CC1)c1ccc(OC(F)(F)F)cc1 | 9000 | 3650
N#CC1(c2ccc(Cl)cc2)CCN(C2CCN(S(=O)(=O)c3ccccc3Cl)CC2)CC1 | 1000 | –
